# Results published in ChEMBL document CHEMBL3779787, “Amorfrutin C Induces Apoptosis and Inhibits Proliferation in Colon Cancer Cells through Targeting Mitochondria” (J Nat Prod, 2016).
# Activity calls are given as the source filed them. The calls are words filed in the database; no cut-off is given here.
# Assays:
# HT-29 [1] = test: Induction of apoptosis in human HT-29 cells after 24 hrs by annexin V-FLUOS/propidium iodide staining-based flow cytometry; format: functional, cell-based
# HT-29 [2] = test: Induction of apoptosis in human HT-29 cells assessed as mitochondrial membrane depolarization after 5 mins by JC-1 dye-based fluorescence assay; format: functional, cell-based
# How it was run: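 HT-29 (40 000 cells/well) treated with concentration series for 5 min at 37 °C, then JC-1 added for a further 10 min and washed. Red (560/590 nm) to green (485/520 nm) fluorescence ratio taken as ΔΨm; variable-slope fit for IC50; means ± SD, n = 4.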
# T84 [3] = test: Antiproliferative activity against human T84 cells assessed as cellular DNA content after 96 hrs by CyQUANT NF fluorescence assay relative to control; format: functional
# How it was run: (§1)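 Cells seeded at 750 (HT-29), 250 (PC-3) or 900 (T84, MCF7) cells/well, treated next day with concentration series for 72 h (HT-29, PC-3) or 96 h (T84, MCF7). Relative cell number from cellular DNA content by fluorescent DNA-binding dye. Variable-slope fit; efficiency = maximal inhibition (100% − Bottom) vs untreated; IC50 relative to the compound's own maximal efficiency.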
# MCF7 [4] = test: Antiproliferative activity against human MCF7 cells assessed as cellular DNA content after 96 hrs by CyQUANT NF fluorescence assay; format: functional, cell-based; settings: MCF7, 96 h; how it was run: as §1
# [5] = Antiproliferative activity against human PC3 cells assessed as cellular DNA content after 72 hrs by CyQUANT NF fluorescence assay; format: functional, cell-based; settings: PC-3, 72 h; how it was run: as §1
# T84 [6] = test: Antiproliferative activity against human T84 cells assessed as cellular DNA content after 96 hrs by CyQUANT NF fluorescence assay; format: functional, cell-based; settings: T84, 96 h; how it was run: as §1
# [7] = Antiproliferative activity against human PC3 cells assessed as cellular DNA content after 72 hrs by CyQUANT NF fluorescence assay relative to control; format: functional, PC-3; how it was run: as §1
# MCF7 [8] = test: Antiproliferative activity against human MCF7 cells assessed as cellular DNA content after 96 hrs by CyQUANT NF fluorescence assay relative to control; format: functional; how it was run: as §1
# HT-29 [9] = test: Antiproliferative activity against human HT-29 cells assessed as cellular DNA content after 72 hrs by CyQUANT NF fluorescence assay relative to control; format: functional; how it was run: as §1
# HT-29 [10] = test: Antiproliferative activity against human HT-29 cells assessed as cellular DNA content after 72 hrs by CyQUANT NF fluorescence assay; format: functional, cell-based; settings: HT-29, 72 h; how it was run: as §1
# HT-29 [11] = test: Increase in mitochondrial oxygen consumption in human HT-29 cells measured for 20 to 60 mins by time-resolved fluorescence assay; format: functional, cell-based
# How it was run: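 Oxygen-sensitive MitoXpress-Xtra probe in phenol red-free DMEM/F-12 on HT-29 seeded 80 000/well the day before; 10 min at 37 °C, compounds added, wells sealed with mineral oil. Time-resolved fluorescence at 37 °C, 90 s intervals for 150 min, background subtracted. Lifetime slope from 20 to 60 min taken relative to untreated cells; means ± SEM, n = 8.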
# HT-29 [12] = test: Increase in extracellular acidification rate in human HT-29 cells measured for 20 to 150 mins by time-resolved fluorescence assay relative to control; format: functional
Compound,Activity (HT-29 [1]),Activity (HT-29 [2]),Efficacy (T84 [3]) [%],IC50 (MCF7 [4]) [nM],IC50 [5] [nM],IC50 (T84 [6]) [nM],Efficacy [7] [%],Efficacy (MCF7 [8]) [%],Efficacy (HT-29 [9]) [%],IC50 (HT-29 [10]) [nM],Activity (HT-29 [11]),fold change (FC) (HT-29 [12])
COC(=O)c1c(O)c(CC=C(C)C)c(OC)c(CC=C(C)C)c1CCc1ccccc1,Active,Active,,,,,,,,,,
COc1cc(CCc2ccccc2)c(C(=O)O)c(O)c1C/C=C(\C)CCC=C(C)C,,,99,33000,32000,13000,95,94,98,20000,,
COc1c(CC=C(C)C)c(CCc2ccccc2)c(C(=O)O)c(OC)c1CC=C(C)C,Active,Active,,,,,,,,,,
COc1cc([C@@H]2c3cc4c(cc3[C@@H](O[C@@H]3O[C@@H]5CO[C@@H](C)O[C@H]5[C@H](O)[C@H]3O)[C@H]3COC(=O)[C@H]23)OCO4)cc(OC)c1O [ETOPOSIDE],,,90,800,1100,3000,84,78,97,2200,,
O=c1[nH]cc(F)c(=O)[nH]1 [FLUOROURACIL],,,76,900,4900,6200,80,80,68,5300,,
CCCCCCC1C(=O)O[C@H](C)[C@H](NC(=O)c2cccc(NC=O)c2O)C(=O)O[C@@H](C)[C@@H]1OC(=O)CC(C)C (stereo not given in full),,,,,,,,,,,Active,7
N#CC(C#N)=NNc1cccc(Cl)c1 [CARBONYL CYANIDE M-CHLOROPHENYLHYDRAZONE],,,,,,,,,,,Active,3
CCc1c2c(nc3ccc(OC(=O)N4CCC(N5CCCCC5)CC4)cc13)-c1cc3c(c(=O)n1C2)COC(=O)[C@]3(O)CC [IRINOTECAN],,,82,900,800,1200,76,82,71,1900,,
